Compound activity from PubChem.
T cruzi inh: T. cruzi replication inhibition. T. cruzi beta-gal in NIH3T3, luminescence, 90 h. inhibition, % (concentration not given with the values). 300,000 tested, 1.4% active. AID 1885;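 active = mean inhibition across valid replicates above about 55%, limit read from the data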;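 note: signal also drops with host cell toxicity which is not excluded here; 0% = plate median of DMSO wells and 100% = zero luminescence signal; higher percent means less beta-gal luminescence so fewer parasites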
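System: mouse NIH/3T3 fibroblasts infected with β-gal-expressing T. cruzi Tulahuen C4 / Input: NIH/3T3 cells, 5,000 per well / Buffer or medium: Low-serum DMEM with 2% FBS / Probe or stimulus: 5000 reporter trypomastigotes per well / Schedule: ≥90 h infection period, 3 h prior cell attachment / Measured by: GalScreen luminescence, 60 min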
HCV NS3 hel inh: HCV NS3 helicase inhibition | NS3 helicase DNA unwinding, Cy5 molecular beacon fluorescence | inhibition, % at 10.9 µM | 290,000 tested, 0.56% active;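 active = inhibition above the mean of all tested compounds plus 3 SD, set per campaign, cut at about 35% in these data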;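 note: 0% = DMSO wells and 100% = thioflavine S control wells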
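Assay system – hepatitis C virus NS3 helicase domain fragment enzyme · Buffer or medium – MOPS pH 6.5, MgCl2, DTT, Tween20, BSA · Reagent – Cy5/quencher beacon DNA duplex and ATP to start · Compound – single 10.9 µM dose · Timing – 1 h at 25 °C · Technique – Cy5 beacon fluorescence read at start and 1 h · Measure – % inhibition of unwinding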
MEKK3 PB1 HTS: MEKK3-MEK5 PB1 interaction, increase or decrease; Q99759; bead-based flow cytometry, Alexa488-MEK5 binding to MEKK3; actives lie on both sides; 0 = blocked by unlabeled MEK5, 100 = vehicle; binding response (% of control), % at 10 µM; 290,000 tested, 1.4% active; AID 1529;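 active = binding response more than 3 SD above or below the average of its plate-row segment, actives on both sides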;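 note: Alexa488 bead fluorescence after subtracting the streptavidin-only scavenger bead signal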
Target sequence (Q99759 whole entry, looked up): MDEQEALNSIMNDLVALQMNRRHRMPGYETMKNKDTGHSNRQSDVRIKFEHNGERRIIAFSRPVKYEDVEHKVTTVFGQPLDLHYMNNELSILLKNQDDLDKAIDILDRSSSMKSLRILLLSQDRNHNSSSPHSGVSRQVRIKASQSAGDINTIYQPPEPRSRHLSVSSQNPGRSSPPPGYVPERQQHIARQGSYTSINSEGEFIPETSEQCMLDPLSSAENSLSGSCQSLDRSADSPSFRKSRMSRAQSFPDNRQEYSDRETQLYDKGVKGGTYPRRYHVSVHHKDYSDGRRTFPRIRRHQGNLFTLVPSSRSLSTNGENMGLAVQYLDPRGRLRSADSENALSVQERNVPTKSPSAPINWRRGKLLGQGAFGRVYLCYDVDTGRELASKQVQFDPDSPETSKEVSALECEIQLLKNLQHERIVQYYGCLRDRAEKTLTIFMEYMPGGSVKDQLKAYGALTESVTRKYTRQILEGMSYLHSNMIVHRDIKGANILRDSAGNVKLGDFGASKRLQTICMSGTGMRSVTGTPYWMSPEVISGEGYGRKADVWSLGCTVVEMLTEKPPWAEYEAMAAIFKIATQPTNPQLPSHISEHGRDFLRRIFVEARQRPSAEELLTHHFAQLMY
DNA FID counter-1: fluorescent intercalator displacement, NS3 helicase counter-screen; DNA fluorescent intercalator displacement, fluorescence; inhibition, % at 7.9 µM; 290,000 tested, 0.17% active;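 note: 0% = vehicle and 100% = reference compound; higher means more ethidium bromide displaced from hairpin DNA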
MEKK2wt PB1 HTS: raises or lowers MEK5 binding to wildtype human MEKK2 PB1 domain; 290,000 tested, 1.1% active; Q9Y2U5; binding response (% of control), % at 10 µM; bead flow cytometry, Alexa488-MEK5 binding to MEKK2 WT; actives lie on both sides; in the data active = binding response below about 67% or above about 130%
MEKK2mut PB1 HTS: signal of MEK5 binding to mutant human MEKK2 PB1 domain. 290,000 tested, 0.35% active. percent response, % at 10 µM. bead flow cytometry, Alexa488-MEK5 binding to MEKK2 mutant; in the data active = percent response above about 24%, passing the limit was not always enough
NS3 hel confirm: confirmation of Hepatitis C virus NS3 helicase inhibitors; AID 1943; shares compounds with HCV NS3 hel inh; 1,600 tested, 31% active; NS3 helicase DNA unwinding, Cy5 molecular beacon fluorescence; inhibition, % at 10.9 µM;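 active = inhibition above the mean of all tested compounds plus 3 SD, cutoff set per campaign, cut at about 36% in these data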
DNA FID counter-2: displaces DNA intercalator in HCV helicase counter-screen. shares compounds with HCV NS3 hel inh. inhibition, % at 7.9 µM. DNA fluorescent intercalator displacement, fluorescence. 1,600 tested, 4% active;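 note: 0% = vehicle and 100% = reference compound; higher means more displacement of ethidium bromide from the DNA hairpin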
DNA FID DR: counter-screen for HCV NS3 helicase inhibitors: DNA intercalator displacement dose response. 120 tested, under 10 active. shares compounds with HCV NS3 hel inh. AID 2172. fluorescent intercalator displacement from DNA, fluorescence. IC50, µM; call rule not given here
An asterisk follows results filed as active; i = inactive; ? = inconclusive; · = not tested or not shown. This is a sample that favours compounds with a hit; in the whole collection about 4.1% have one here. Cut-off read from the data, not from the text of the source, unless noted: active = inhibition above about 37%; inactive = the rest.

SMILES	T cruzi inh	HCV NS3 hel inh	MEKK3 PB1 HTS	DNA FID counter-1	MEKK2wt PB1 HTS	MEKK2mut PB1 HTS	NS3 hel confirm	DNA FID counter-2	others
COc1ccc(-c2nc3ccccc3c(=O)n2CCOc2cc(C)ccc2C)cc1	-20.8	-0.8	100.0	0.9	100.0	-1.0	·	·
O=C(Nc1ccccc1F)C1COc2ccccc2O1 (stereo not drawn)	-2.2	0.7	111.0	-2.1	117.0	9.0	·	·
O=C(CSc1ccc(-c2ccccn2)nn1)NCc1ccc(Cl)cc1	?	5.6	121.0	-4.1	109.0	-1.0	·	·
O=c1[nH]n2c(=O)c3c([nH]c2c1N=Nc1cccc(C(F)(F)F)c1)CCCC3	2.9	64.3*	116.0	-8.9	99.0	3.0	79.3*	19.9
Cc1ccc(N=C2NC(=O)/C(=C/C=C/c3ccco3)S2)cc1	-7.1	114.4*	94.0	-0.3	86.0	-5.0	8.9	3.2
Cc1cc(NC(=O)C2CC(=O)N(c3ccccc3C)C2)no1 (stereo not drawn)	-17.5	36.0*	101.0	-5.4	96.0	-5.0	-9.3	-0.3
Cc1ccn(C(=O)c2ccc(NC(=O)CC(C)C)cc2)n1	-6.1	0.8	75.0	-3.9	83.0	-24.0	·	·
CN1CCCN(C(=O)CSc2ccccc2)CC1	-5.0	-3.2	103.0	1.4	107.0	5.0	·	·
O=C(COC(=O)c1c2c(nc3ccccc13)CCCC2)c1cccs1	1.8	40.6*	101.0	-20.1	101.0	-1.0	-6.2	-19.7
CCOc1ccc(/C=C/c2nc(C#N)c(NCCCOC)o2)cc1	-1.3	-0.8	99.0	-15.7	107.0	3.0	·	·
COc1ccc(CCn2c(O)cc3nn(-c4nc5ccccc5s4)c(=O)c-3c2C)cc1	-3.8	46.2*	102.0	-30.1	93.0	-1.0	77.7*	-16.5
COc1ccc(Br)cc1C1Nc2cccc3cccc(c23)N1	3.6	96.9*	100.0	-6.0	96.0	-2.0	-28.3	27.5
Cc1[nH]c2ccccc2c1N=Nc1ccccc1C(=O)O	5.5	44.0*	100.0	-23.0	95.0	-1.0	5.5	13.1
CC(=O)c1ccc(N2CCN(C(=S)Nc3ccc(Oc4ccccc4)cc3)CC2)cc1	-2.0	-3.8	107.0	-8.0	105.0	-2.0	·	·
COc1ccccc1C(=O)NC(=O)COC(=O)CNC(=O)c1ccc(Cl)c([N+](=O)[O-])c1	-6.9	·	·	·	·	·	·	·
Cc1cccc(C)c1NC(=O)Cn1nc(-c2ccc(Cl)s2)ccc1=O	-6.6	-4.3	103.0	-43.0	97.0	0.0	·	·
CCOC(=O)NN1C(=O)c2ccccc2NC1c1ccc(OC)cc1 (stereo not drawn)	-5.0	11.0	124.0	-4.0	100.0	0.0	·	·
CCCC(=O)Nc1cccc(NC(=O)c2ccc([N+](=O)[O-])cc2Cl)c1	21.6	52.9*	107.0	2.4	125.0	23.0	-2.5	11.4
O=C1NC(=Nc2ccccc2)S/C1=C\c1ccccc1	-13.9	39.7*	109.0	-12.3	107.0	3.0	5.2	14.5
CCCCc1cc(=O)oc2cc(OCC(=O)N[C@@H](Cc3ccccc3)C(=O)O)ccc12	-4.1	50.0*	98.0	-22.7	98.0	-1.0	24.1	-26.4
O=[N+]([O-])c1cc2oc3c(c2c(C=NCc2ccccc2)c1O)CCCC3	1.7	51.1*	107.0	-2.1	111.0	4.0	74.6*	69.2*
CCN(CC)S(=O)(=O)c1ccc(NC(=O)COC(=O)c2ccc(NC(=O)CC#N)cc2)cc1	-7.5	41.5*	98.0	-9.8	95.0	-4.0	10.7	15.8
CC(=O)OCCCNc1cc(SCc2ccco2)c2nonc2c1[N+](=O)[O-]	14.3	40.9*	124.0	-6.7	106.0	0.0	31.3	27.4
CC(C)NC(=O)CSc1nc(N)c(NC(=O)c2ccccc2F)c(=O)[nH]1	-14.8	65.2*	101.0	-7.1	100.0	-2.0	-2.7	-1.8
CC(C)Cn1c(N)c(C(=O)COC(=O)/C=C/c2ccccc2)c(=O)n(C)c1=O	-0.9	·	·	·	·	·	·	·
SMILES	T cruzi inh	HCV NS3 hel inh	MEKK3 PB1 HTS	DNA FID counter-1	MEKK2wt PB1 HTS	MEKK2mut PB1 HTS	NS3 hel confirm	DNA FID counter-2	others
O=C1CCCN1CCCNc1ncnc2c1[nH]c1ccc(Cl)cc12	12.9	-16.6	108.0	1.1	114.0	11.0	·	·
Cc1[nH]c2ccccc2c1C(=O)COC(=O)c1ccc[n+]([O-])c1	-6.8	45.6*	78.0	-9.4	81.0	-28.0	-13.9	-2.5
O=C1c2cccc([N+](=O)[O-])c2C(=O)N1CCO	0.3	21.6	104.0	0.8	90.0	-11.0	·	·
CC(Oc1ccc(Br)cc1)C(=O)NCC(c1cccs1)N1CCOCC1 (stereo not drawn)	4.0	·	·	·	·	·	·	·
COc1cc(OC)c(NC(=O)c2ccc3c(SCC(=O)O)c4c(nc3c2)CCCC4)cc1Cl	23.8	29.8	101.0	-25.8	94.0	-5.0	·	·
O=C(NNC(=S)NC1CCCCC1)c1sc2ccccc2c1Cl	-17.1	48.0*	102.0	-25.9	98.0	-2.0	45.6*	-18.2
O=C(C[n+]1cccc(NC(=O)c2ccccc2)c1)c1cccc([N+](=O)[O-])c1	-20.0	-17.4	100.0	5.0	103.0	-2.0	·	·
Cc1cc(C(=O)CSc2nnc(-c3ccco3)o2)c(C)n1CC1COc2ccccc2O1 (stereo not drawn)	25.6	41.6*	102.0	-41.6	101.0	-3.0	0.8	-41.0
CC(C)c1ccc(NC(=O)c2ccccc2NC(=O)C2CCCCC2C(=O)O)cc1 (stereo not drawn)	-2.9	44.9*	105.0	-49.0	107.0	-2.0	48.3*	-51.6
COc1cc(S(=O)(=O)n2cnc(C)c2)ccc1Cl	-4.0	11.5	99.0	1.4	85.0	-9.0	·	·
COc1cc(C2C(C(=O)c3cccs3)=C(O)C(=O)N2c2cc(C)on2)ccc1O (stereo not drawn)	-13.5	44.6*	104.0	11.4	106.0	3.0	-3.3	36.8*
C/C(CC(=O)N1CCCC1)=N\NC(=O)c1cc2ccccc2cc1O	-13.7	44.9*	100.0	-23.9	96.0	1.0	4.7	-4.8
COc1ccc2c(c1)O/C(=C\c1ccco1)C2=O	0.3	44.4*	96.0	-7.5	91.0	-8.0	-1.3	24.1
Cc1ccc2cc(C3CC(c4ccco4)=NN3C(=O)CCCC(=O)O)c(Cl)nc2c1 (stereo not drawn)	4.8	51.0*	70.0	-33.7	78.0	-14.0	-29.5	-38.1
CC(=O)c1cccc(NC(=O)COc2ccccc2C(=O)c2cc(C#N)c(=O)n(C3CCCCC3)c2)c1	9.9	-6.3	93.0	-29.8	93.0	-4.0	·	·
